Test results: ChEMBL document CHEMBL2040777, “N-Aryl-N'-(chroman-4-yl)ureas and thioureas display in vitro anticancer activity and selectivity on apoptosis-resistant glioblastoma cells: screening, synthesis of simplified derivatives, and structure-activity relationship analysis” (Eur J Med Chem, 2012)
Activity calls are given as the source filed them. No cut-off for these calls is given here.

Assays:
[1] = Growth inhibition of human U373 cells after 72 hrs by MTT assay; assay type: functional, cell-based, U-373MG ATCC; conditions: U373 MG
Outline: (§1)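 Glioma lines were grown in RPMI with 10% heat-inactivated FCS, 4 mM glutamine, gentamicin and penicillin-streptomycin. Cells were plated for 24 h at 10,000–40,000 cells/mL, then exposed to compound for 72 h. MTT reduction to formazan was read at 570 nm (reference 630 nm). Six replicates were run.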

[2] = Cell cycle arrest in human U373 cells assessed as accumulation at G0/G1 phase at 30 to 100 uM after 24 hrs by propidium iodide staining-based flow cytometric analysis; assay type: functional; conditions: U-373MG ATCC
[3] = Growth inhibition of human Hs683 cells after 72 hrs by MTT assay; assay type: functional, cell-based; conditions: Hs 683, 72 h; outline: as §1
B16-F10 = assay: Growth inhibition of mouse B16F10 cells after 72 hrs by MTT assay; assay type: functional, cell-based; conditions: B16-F10, 72 h
[4] = Cytostatic activity against human U373 cells assessed as global growth ratio by measuring number of cells counted in the last and the first frame of study at 20 uM by quantitative videomicroscopic analysis; assay type: functional, U-373MG ATCC
Outline: (§2)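 U373 cells were cultured in 25 cm² flasks and filmed by computer-assisted phase-contrast time-lapse for 72 h, one image every 4 min. Growth level was the cell count in the last frame divided by the first. Global growth ratio was treated growth level over control growth level. Compounds were tested at 20 µM.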

U-373MG ATCC = assay: Induction of apoptosis in human U373 cells assessed as increase in subG1 cell population at 10 to 30 uM after 24 hrs by flow cytometric analysis; assay type: functional, cell-based
T98G [5] = assay: Growth inhibition of human T98G cells after 72 hrs by MTT assay; assay type: functional, cell-based; outline: as §1
[6] = Growth inhibition of human U373 cells assessed as global growth ratio after 72 hrs by quantitative videomicroscopic analysis relative to untreated control; assay type: functional, U-373MG ATCC; conditions: U373 MG; outline: as §2
Hs 683 = assay: Selectivity index, ratio of IC50 for mouse astrocytes to IC50 for human Hs683 cells
[7] = Cell cycle arrest in human U373 cells assessed as accumulation at G0/G1 phase at 10 to 30 uM after 24 hrs by propidium iodide staining-based flow cytometric analysis; assay type: functional; conditions: U-373MG ATCC
T98G [8] = assay: Selectivity index, ratio of IC50 for mouse astrocytes to IC50 for human T98G cells
[9] = Selectivity index, ratio of IC50 for mouse astrocytes to IC50 for human U373 cells; set-up: species or system U-373MG ATCC

Compound	IC50 [1] [µM]	Activity [2]	IC50 [3] [µM]	IC50 (B16-F10) [µM]	Ratio [4]	Activity (U-373MG ATCC)	IC50 (T98G [5]) [µM]	IC80 [6] [µM]	Ratio IC50 (Hs 683)	Activity [7]	Ratio IC50 (T98G [8])	Ratio IC50 [9]
CC(N/C(=N\C#N)Nc1ccncc1)C(C)(C)C (stereo not drawn) [PINACIDIL ANHYDROUS]	> 100	inactive										
CC1(C)CC(NC(=O)Nc2ccccc2Cl)c2cc(Br)ccc2O1 (stereo not drawn)	19		22	22	0.2	inactive	11	20	>10	Active	>10	>10
